This note sets out measurements from ChEMBL document CHEMBL1932969, “Acyl derivatives of boswellic acids as inhibitors of NF-κB and STATs” (Bioorg Med Chem Lett, 2012).

Assay [1] relates to HL-60. The experiment in a line: Induction of apoptosis in p53-deficient human HL60 cells assessed as post-apoptotic cells at 50 uM after 6 hrs by FITC-conjugated annexinV/PI-based flow cytometric analysis (reference value: 1 %). The class given is functional. In outline: (§1)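 HL-60 cells incubated with each analog at 50 µM for 6 h, stained with annexin V-FITC/propidium iodide and analysed by flow cytometry. Lower right quadrant is apoptotic, upper right post-apoptotic, upper left necrotic. Three experiments, with representative dot plots shown.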
(In general: In flow cytometry, cells or beads pass a laser one at a time.)

Assay [2] has as its system HL-60. The assay can be described thus: Induction of apoptosis in p53-deficient human HL60 cells assessed as apoptotic cells at 50 uM after 6 hrs by FITC-conjugated annexinV/PI-based flow cytometric analysis (reference value: 5 %). It counts as functional. A digest of the protocol: as §1
The subject of assay [3] is HL-60. The assay can be described thus: Induction of autophagy in p53-deficient human HL60 cells at 50 uM after 6 hrs by acridine orange staining. The class given is functional, cell-based. A digest of the protocol:
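Autophagy scored by flow cytometry of HL-60 cells stained with acridine orange after 6 h exposure.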

The subject of the next assay is SW-620. The assay can be described thus: Anticancer activity against human SW620 cells assessed as growth inhibition at 50 uM after 48 hrs by SRB assay. The conditions noted are these: SW-620, 48 h, read-out: GI. It counts as functional. In outline: (§2)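 Cells exposed to test compounds at 50 µM for 48 h. Read-out is percent growth inhibition, with SEM given. 5-Fluorouracil and adriamycin serve as reference agents.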
(In general: Sulforhodamine B stains cellular protein and so reports cell mass.)

For another assay, the system named is HT-29. The assay can be described thus: Anticancer activity against human HT-29 cells assessed as growth inhibition at 50 uM after 48 hrs by SRB assay. The class given is functional. Conditions: HT-29, 48 h, read-out: GI. In outline: as §2
For assay [4], the system named is HL-60. The experiment in a line: Induction of apoptosis in p53-deficient human HL60 cells assessed as DNA fragmentation at 50 uM after 6 hrs by agarose gel electrophoresis. The class given is functional, cell-based. A digest of the protocol: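 2 × 10⁶ HL-60 cells treated with derivatives at 50 µM for 6 h, then scored for an apoptotic DNA ladder of 180–200 bp fragments or multiples. The positive control is 4 µM camptothecin for 6 h.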

Another assay deals with HEp-2. The experiment in a line: Anticancer activity against human Hep2 cells assessed as growth inhibition at 50 uM after 48 hrs by SRB assay. The class given is functional. Conditions: HEp-2, 48 h, read-out: GI. In outline: as §2
In the next assay the test system is COLO 205. The assay can be described thus: Anticancer activity against human COLO205 cells assessed as growth inhibition at 50 uM after 48 hrs by SRB assay. It counts as functional. Conditions: COLO 205, 48 h, read-out: GI. A digest of the protocol:
as §2

The next assay deals with DU-145. The assay can be described thus: Anticancer activity against human DU145 cells assessed as growth inhibition at 50 uM after 48 hrs by SRB assay. The class given is functional. Conditions: DU-145, 48 h, read-out: GI. In outline: as §2
Assay [5] concerns HL-60. The assay can be described thus: Induction of necrosis in p53-deficient human HL60 cells at 50 uM after 6 hrs by FITC-conjugated annexinV/PI-based flow cytometric analysis. It counts as functional, cell-based. In outline: as §1
In assay [6] the test system is HL-60. The assay can be described thus: Anticancer activity against human HL60 cells after 48 hrs by MTT assay. The class given is functional, cell-based. Conditions: HL-60, 48 h. In outline:
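Cell proliferation measured by MTT. Cells are incubated with each analog for 48 h at the indicated concentrations, then MTT reduction is read as an index of viability. OD of the untreated control is taken as 100% viability, and IC50 is derived from this.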
(Tetrazolium assays rely on reduction of a dye to a coloured formazan, in cell work by metabolically active cells.)

In another assay the test system is PC-3. The assay can be described thus: Anticancer activity against human PC3 cells assessed as growth inhibition at 50 uM after 48 hrs by SRB assay. The class given is functional. The conditions noted are these: PC-3, 48 h, read-out: GI. In outline: as §2

Calls of active or inactive are those of the source. The calls are words filed in the database; no cut-off is given here.

With `CC[C@@]1(O)C(=O)OCc2c1cc1n(c2=O)Cc2cc3ccccc3nc2-1` [CAMPTOTHECIN], the Activity in the assay on HL-60 [1] was 7%; in the assay on HL-60 [2] it was 18%.
By IC50 is commonly meant the concentration needed to halve the response being measured. Read a low IC50 as greater potency. On to `CCC(=O)O[C@H]1CC[C@@]2(C)[C@@H](CC[C@]3(C)[C@@H]2CC=C2[C@@H]4[C@@H](C)[C@H](C)CC[C@]4(C)CC[C@]23C)[C@@]1(C)C(=O)O`, for which the Activity was 20% in the assay with HL-60 [1] and 18% in the assay with HL-60 [2]. For the same molecule, the outcome in the assay with HL-60 [3] and in the assay on HL-60 [5] was inactive. Also, the inhibition of growth at 50 µM was determined as 89% in the assay with SW-620; 92% in the assay on HT-29; 87% in the assay on HEp-2; 86% with COLO 205; 88% in the assay on DU-145; 95% in the assay on PC-3. Moreover, in the assay on HL-60 [4], the result was Active. In the assay on HL-60 [6], this molecule had an IC50 of 12 µM.
Take `C[C@H]1[C@H](C)CC[C@]2(C)CC[C@]3(C)C(=CC[C@@H]4[C@@]5(C)CC[C@@H](O)[C@](C)(C(=O)O)[C@@H]5CC[C@]43C)[C@H]12` [BOSWELLIC ACID]: the Activity is reported as 34% in the assay with HL-60 [1] and 20% in the assay with HL-60 [2]. Besides, the result in the assay with HL-60 [3] and in the assay on HL-60 [5] was inactive. The inhibition of growth at 50 µM in the assay with SW-620 worked out at 64%; in the assay on HT-29, 66%; with HEp-2 it was 43%; in the assay with COLO 205 it was 85%; in the assay with DU-145 it was 92%; in the assay with PC-3 it was 100%. The molecule further displayed a 50% inhibitory concentration (IC50) in the assay with HL-60 [6] of 15 µM.
With `CCC(=O)O[C@@H]1CC[C@@]2(C)[C@@H](CC[C@]3(C)[C@@H]2CC=C2[C@@H]4[C@@H](C)[C@H](C)CC[C@]4(C)CC[C@]23C)[C@@]1(C)C(=O)O`, the values for the Activity with HL-60 [1] and with HL-60 [2] were 24% and 23%, respectively. In addition, the outcome in the assay on HL-60 [3] and in the assay with HL-60 [5] was inactive. Further, the inhibition of growth at 50 µM in the assay on SW-620 is 94%; in the assay with HT-29, 93%; in the assay with HEp-2, 86%; in the assay on COLO 205, 84%; with DU-145, 91%; in the assay with PC-3, 93%. Further, the result with HL-60 [4] was Active. Also, the IC50 with HL-60 [6] was 13 µM.
As to `CCCC(=O)O[C@@H]1CC[C@@]2(C)[C@@H](CC[C@]3(C)[C@@H]2CC=C2[C@@H]4[C@@H](C)[C@H](C)CC[C@]4(C)CC[C@]23C)[C@@]1(C)C(=O)O`, the Activity with HL-60 [1] amounted to 13%; with HL-60 [2], 31%. In addition, the result in the assay with HL-60 [3] and in the assay with HL-60 [5] was inactive. Further, the inhibition of growth at 50 µM in the assay with SW-620 came to 93%; in the assay with HT-29, 95%; with HEp-2 it was 94%; with COLO 205, 88%; in the assay on DU-145, 89%; in the assay on PC-3, 77%. The outcome in the assay with HL-60 [4] was Active. This molecule gave an IC50 in the assay with HL-60 [6] of 14 µM.
With `CCC(=O)O[C@@H]1CC[C@@]2(C)[C@@H](CC[C@]3(C)[C@@H]2C(=O)C=C2[C@@H]4[C@@H](C)[C@H](C)CC[C@]4(C)CC[C@]23C)[C@@]1(C)C(=O)O`, the Activity amounted to 17% in the assay on HL-60 [1] and 21% in the assay with HL-60 [2]. The result in the assay with HL-60 [3] and in the assay on HL-60 [5] was inactive. Also, the inhibition of growth at 50 µM with SW-620 amounted to 85%; in the assay on HT-29, 89%; in the assay with HEp-2, 69%; with COLO 205, 87%; in the assay on DU-145 it was 25%; in the assay with PC-3 it was 64%. For the same molecule, the result with HL-60 [4] was Active. The same molecule came in with an IC50 in the assay on HL-60 [6] of 16 µM.
For `CC(=O)O[C@@H]1CC[C@@]2(C)[C@@H](CC[C@]3(C)[C@@H]2CC=C2[C@@H]4[C@@H](C)[C@H](C)CC[C@]4(C)CC[C@]23C)[C@@]1(C)C(=O)O`, the inhibition of growth at 50 µM came out at 93% with SW-620; 93% in the assay on HT-29; 85% with HEp-2; 91% in the assay on COLO 205; 3% in the assay on DU-145; 44% in the assay on PC-3.
Turning to `C[C@H]1[C@H](C)CC[C@]2(C)CC[C@]3(C)C(=CC(=O)[C@@H]4[C@@]5(C)CC[C@H](OC(=O)CCC(=O)O)[C@](C)(C(=O)O)[C@@H]5CC[C@]43C)[C@H]12`, the inhibition of growth at 50 µM stood at 4% with SW-620; 17% in the assay on HT-29; 19% in the assay on HEp-2; 28% in the assay with COLO 205; 83% in the assay with DU-145; 62% with PC-3.
For `C[C@H]1[C@H](C)CC[C@]2(C)CC[C@]3(C)C(=CC(=O)[C@@H]4[C@@]5(C)CC[C@H](O)[C@](C)(C(=O)O)[C@@H]5CC[C@]43C)[C@H]12`, the inhibition of growth at 50 µM turned out to be 45% in the assay with SW-620; 44% in the assay with HT-29; 51% with HEp-2; 49% in the assay on COLO 205; 84% with DU-145; 70% with PC-3.
On to `CCCC(=O)O[C@H]1CC[C@@]2(C)[C@@H](CC[C@]3(C)[C@@H]2C(=O)C=C2[C@@H]4[C@@H](C)[C@H](C)CC[C@]4(C)CC[C@]23C)[C@@]1(C)C(=O)O`, for which the inhibition of growth at 50 µM is 79% in the assay with SW-620; 62% in the assay on HT-29; 66% with HEp-2; 91% in the assay on COLO 205; 92% in the assay with DU-145; 94% with PC-3.
As for `C[C@H]1[C@H](C)CC[C@]2(C)CC[C@]3(C)C(=CC[C@@H]4[C@@]5(C)CC[C@@H](OC(=O)CCC(=O)O)[C@](C)(C(=O)O)[C@@H]5CC[C@]43C)[C@H]12`, the inhibition of growth at 50 µM in the assay with SW-620 amounted to 67%; with HT-29 it was 72%; with HEp-2, 55%; in the assay on COLO 205, 88%; with DU-145, 93%; with PC-3 it was 90%.
